From ChEMBL document CHEMBL1157137, “Design, synthesis and biological evaluation of piperazine analogues as CB1 cannabinoid receptor ligands” (Bioorg Med Chem, 2008)

Assays:
[1] = target: Cannabinoid receptor 1 (Rattus norvegicus, UniProt P20272); assay: Displacement of [3H]CP-55940 from CB1 receptor in Sprague-Dawley rat cerebella membrane
Outline: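 Male Sprague–Dawley rat (200–300 g) cerebellar membranes incubated with 3 nM [3H]CP55,940 and varied ligand concentrations in TME buffer with 0.5% fatty-acid-free BSA, 1 h at 30 °C. Filtered over PEI-soaked GF/B filters, washed five times with ice-cold buffer containing 0.1% BSA, then counted by liquid scintillation. IC50 from single determinations.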

[2] = target: Cannabinoid receptor 2 (Homo sapiens, UniProt P34972); assay: Displacement of [3H]WIN-55212-2 from human CB2 receptor expressed in CHOK1 cells; assay type: cell-based, CHO-K1
Outline: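 Membranes were from CHO K-1 cells transfected with human CB2. They were incubated with 3 nM [3H]WIN55,212-2 and varied ligand concentrations in TME/0.5% fatty-acid-free BSA, 1 h at 30 °C. Bound ligand was separated on 0.1% PEI-soaked GF/B filters, washed five times with ice-cold 0.1% BSA buffer, and counted by scintillation. IC50 from single determinations.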

[3] = target: Cannabinoid receptor 1 (Homo sapiens, UniProt P21554); assay: Antagonist activity at human CB1 receptor expressed in CHOK1 cells by luciferase assay; assay type: functional, cell-based, CHO-K1
Sequence of Cannabinoid receptor 1 (Homo sapiens, UniProt P21554) (P21554 whole entry): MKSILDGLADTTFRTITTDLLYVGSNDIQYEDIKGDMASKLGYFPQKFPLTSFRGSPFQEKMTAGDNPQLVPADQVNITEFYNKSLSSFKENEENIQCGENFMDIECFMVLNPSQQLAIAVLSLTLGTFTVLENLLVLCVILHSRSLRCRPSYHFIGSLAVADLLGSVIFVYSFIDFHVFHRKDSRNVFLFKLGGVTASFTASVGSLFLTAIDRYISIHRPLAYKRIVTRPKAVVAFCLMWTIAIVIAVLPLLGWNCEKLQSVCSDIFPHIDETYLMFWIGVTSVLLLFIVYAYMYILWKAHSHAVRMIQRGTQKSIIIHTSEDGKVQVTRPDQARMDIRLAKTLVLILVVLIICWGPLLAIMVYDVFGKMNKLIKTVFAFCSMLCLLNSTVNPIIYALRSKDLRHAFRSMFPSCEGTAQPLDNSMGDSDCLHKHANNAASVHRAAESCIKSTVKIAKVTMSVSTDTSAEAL

Sequence of Cannabinoid receptor 2 (P34972 whole entry): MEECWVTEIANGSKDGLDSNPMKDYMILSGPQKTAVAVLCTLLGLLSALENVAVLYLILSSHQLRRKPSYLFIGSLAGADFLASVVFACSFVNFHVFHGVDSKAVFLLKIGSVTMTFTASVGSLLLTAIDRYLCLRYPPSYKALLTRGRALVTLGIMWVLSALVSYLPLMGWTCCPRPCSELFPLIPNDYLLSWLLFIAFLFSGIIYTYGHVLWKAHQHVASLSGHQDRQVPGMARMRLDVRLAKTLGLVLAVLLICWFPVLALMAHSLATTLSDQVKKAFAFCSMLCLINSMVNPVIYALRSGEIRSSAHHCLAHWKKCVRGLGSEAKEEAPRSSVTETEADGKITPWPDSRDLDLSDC
Sequence of Cannabinoid receptor 1 (Rattus norvegicus, UniProt P20272) (P20272 whole entry): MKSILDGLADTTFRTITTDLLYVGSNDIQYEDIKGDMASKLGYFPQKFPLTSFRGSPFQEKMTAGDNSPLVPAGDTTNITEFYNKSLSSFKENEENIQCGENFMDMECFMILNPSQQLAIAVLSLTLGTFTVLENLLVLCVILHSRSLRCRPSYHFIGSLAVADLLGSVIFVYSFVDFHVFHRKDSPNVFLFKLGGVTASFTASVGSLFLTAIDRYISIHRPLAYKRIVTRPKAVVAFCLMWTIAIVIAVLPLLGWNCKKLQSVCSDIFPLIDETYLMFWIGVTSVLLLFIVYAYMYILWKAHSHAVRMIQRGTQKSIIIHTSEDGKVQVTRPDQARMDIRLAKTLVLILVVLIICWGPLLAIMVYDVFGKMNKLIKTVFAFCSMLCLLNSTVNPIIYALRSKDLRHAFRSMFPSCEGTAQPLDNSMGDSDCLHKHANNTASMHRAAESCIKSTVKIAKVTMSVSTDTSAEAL

| Compound | IC50 [1] | IC50 [2] | IC50 [3] |
| --- | --- | --- | --- |
| O=C(NCC1CCCCC1)N1CCN(C(c2ccc(Br)cc2)c2ccccc2Cl)CC1 (stereo not drawn) | 127 nM | > 10000 nM | 146 nM |
| CC(C)(C)NC(=O)N1CCN(C(c2ccc(Br)cc2)c2ccccc2Cl)CC1 (stereo not drawn) | 237 nM | 4950 nM | 286 nM |
| O=C(NC1CCCCCC1)N1CCN(C(c2ccc(Br)cc2)c2ccccc2Cl)CC1 (stereo not drawn) | 82.3 nM | > 10000 nM | 49.4 nM |
| O=C(NC1CCCCC1)N1CCN(C(c2ccc(Br)cc2)c2ccccc2Cl)CC1 (stereo not drawn) | 103 nM | > 10000 nM | 62.8 nM |
| O=C(NC1CCCCCC1)C(=O)N1CCN(C(c2ccc(Cl)cc2)c2ccccc2Cl)CC1 (stereo not drawn) | 229 nM |  |  |
| O=C(NCC1CCCCC1)N1CCN(C(c2ccc(Cl)cc2)c2ccccc2C(F)(F)F)CC1 (stereo not drawn) | 526 nM | > 10000 nM | 798 nM |
| CC(C)(C)NC(=O)N1CCN(C(c2ccc(Cl)cc2)c2ccccc2C(F)(F)F)CC1 (stereo not drawn) | 2050 nM |  |  |
| O=C(NC1CCCCC1)C(=O)N1CCN(C(c2ccc(Cl)cc2)c2ccccc2Cl)CC1 (stereo not drawn) | 226 nM |  |  |
| O=C(NCC1CCCCC1)N1CCN(C(c2ccc(Cl)cc2)c2cccc(Cl)c2Cl)CC1 (stereo not drawn) | 2000 nM |  |  |
| CC(C)(C)NC(=O)N1CCN(C(c2ccc(Cl)cc2)c2cccc(Cl)c2Cl)CC1 (stereo not drawn) | 783 nM | > 10000 nM | 316 nM |
| O=C(NC1CCCCCC1)N1CCN(C(c2ccc(Cl)cc2)c2cccc(Cl)c2Cl)CC1 (stereo not drawn) | 158 nM | > 10000 nM | 424 nM |
| CCCCCC(=O)N1CCN(C(c2ccc(Cl)cc2)c2ccc(Cl)cc2Cl)CC1 (stereo not drawn) | 257 nM |  |  |
| O=C(NC1CCCCCC1)N1CCN(C(c2ccc(Cl)cc2)c2ccc(Cl)cc2Cl)CC1 (stereo not drawn) | 89.2 nM | > 10000 nM | 729 nM |
| O=C(NC1CCCCC1)N1CCN(C(c2ccc(Cl)cc2)c2cccc(Cl)c2Cl)CC1 (stereo not drawn) | 186 nM | > 10000 nM | 441 nM |
| O=C(NCC1CCCCC1)N1CCN(C(c2ccc(Cl)cc2)c2ccccc2Cl)CC1 (stereo not drawn) | 189 nM | > 10000 nM | 273 nM |
| Cc1ccccc1C(c1ccc(Cl)cc1)N1CCN(C(=O)NC2CCCCC2)CC1 (stereo not drawn) | 248 nM | > 10000 nM | 195 nM |

| Compound | IC50 [1] | IC50 [2] | IC50 [3] |
| --- | --- | --- | --- |
| Cc1ccccc1C(c1ccc(Cl)cc1)N1CCN(C(=O)NC2CCCCCC2)CC1 (stereo not drawn) | 151 nM | > 10000 nM | 163 nM |
| O=C(C1CCCCC1)N1CCN(C(c2ccc(Cl)cc2)c2ccc(Cl)cc2)CC1 | 1390 nM |  |  |
| CCCCCC(=O)N1CCN(C(c2ccc(Cl)cc2)c2ccc(Cl)cc2)CC1 | 1150 nM |  |  |
| O=C(NC1CCCCC1)N1CCN(C(c2ccc(Cl)cc2)c2ccccc2Cl)CC1 (stereo not drawn) | 72.8 nM | > 10000 nM | 128 nM |
| CC(C)(C)NC(=O)N1CCN(C(c2ccc(Cl)cc2)c2ccc(Cl)cc2Cl)CC1 (stereo not drawn) | 2000 nM |  |  |
| O=C(NC1CCCCCC1)N1CCN(C(c2ccc(Cl)cc2)c2ccccc2Cl)CC1 (stereo not drawn) | 66.5 nM | > 10000 nM | 226 nM |
| O=C(NC1CCCCC1)N1CCN(C(c2ccc(Cl)cc2)c2ccc(Cl)cc2)CC1 | 914 nM |  |  |
| Cc1ccccc1C(c1ccc(Cl)cc1)N1CCN(C(=O)NCC2CCCCC2)CC1 (stereo not drawn) | 291 nM | > 10000 nM | 340 nM |
| O=C(NC1CCCCC1)N1CCN(C(c2ccc(Cl)cc2)c2ccccc2C(F)(F)F)CC1 (stereo not drawn) | 163 nM | > 10000 nM | 186 nM |
| O=C(NC1CCCCCC1)N1CCN(C(c2ccc(Cl)cc2)c2ccccc2C(F)(F)F)CC1 (stereo not drawn) | 141 nM | > 10000 nM | 204 nM |
| CC(C)(C)NC(=O)N1CCN(C(c2ccc(Cl)cc2)c2ccccc2Cl)CC1 (stereo not drawn) | 122 nM | 4820 nM | 443 nM |
| O=C(C1CCC1)N1CCN(C(c2ccc(Cl)cc2)c2ccc(Cl)cc2)CC1 | 1070 nM |  |  |
| O=C(NCC1CCCCC1)N1CCN(C(c2ccc(Cl)cc2)c2ccc(Cl)cc2Cl)CC1 (stereo not drawn) | 262 nM | > 10000 nM | 1040 nM |
| Cc1ccccc1C(c1ccc(Cl)cc1)N1CCN(C(=O)NC(C)(C)C)CC1 (stereo not drawn) | 680 nM | > 10000 nM | 334 nM |
| O=C(NC1CCCCC1)N1CCN(C(c2ccc(Cl)cc2)c2ccc(Cl)cc2Cl)CC1 (stereo not drawn) | 104 nM | > 10000 nM | 367 nM |
